Assays:
[1] = molecular target: T1, Phenylethanolamine N-methyltransferase (Bos taurus) (UniProt P10938); experiment: Inhibition of bovine adrenal medulla PNMT at 0.2 mM by radiochemical technique
T1 sequence (whole entry): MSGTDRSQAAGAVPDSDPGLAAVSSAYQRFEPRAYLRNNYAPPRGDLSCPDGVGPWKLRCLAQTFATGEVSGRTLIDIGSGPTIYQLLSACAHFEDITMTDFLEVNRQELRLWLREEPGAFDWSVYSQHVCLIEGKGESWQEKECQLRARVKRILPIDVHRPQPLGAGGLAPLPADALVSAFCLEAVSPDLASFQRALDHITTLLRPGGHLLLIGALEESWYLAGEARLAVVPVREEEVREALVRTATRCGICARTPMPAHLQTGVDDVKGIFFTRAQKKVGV
Summary of the method: (§1)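 Bovine adrenal medulla PNMT, purified by a published method, was tested with inhibitor at 0.2 or 2.0 mM, SAM-14CH3 (0.05 μCi, 1.0 mM final) and DL-β-phenylethanolamine (1.0 mM final) in buffer. Incubation was at 37 °C. Activity was measured radiochemically by extracting the labeled product.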

[2] = molecular target: Histamine N-methyltransferase (Cavia porcellus) (UniProt Q9EST2); experiment: Inhibition of guinea pig HMT at 0.2 mM by radiochemical technique
Summary of the method: (§2)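 HMT from guinea pig brain, purified by a published method, was tested with inhibitor at 0.2 or 2.0 mM, SAM-14CH3 (0.05 μCi, 1.0 mM final) and histamine (1.0 mM final) in buffer. Incubation was at 37 °C. Activity was measured radiochemically by extracting the radiolabeled product.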

[3] = molecular target: T2, Catechol O-methyltransferase (Rattus norvegicus) (UniProt P22734); experiment: Inhibition of Sprague-Dawley rat liver COMT at 0.2 mM by radiochemical technique
T2 sequence (whole entry): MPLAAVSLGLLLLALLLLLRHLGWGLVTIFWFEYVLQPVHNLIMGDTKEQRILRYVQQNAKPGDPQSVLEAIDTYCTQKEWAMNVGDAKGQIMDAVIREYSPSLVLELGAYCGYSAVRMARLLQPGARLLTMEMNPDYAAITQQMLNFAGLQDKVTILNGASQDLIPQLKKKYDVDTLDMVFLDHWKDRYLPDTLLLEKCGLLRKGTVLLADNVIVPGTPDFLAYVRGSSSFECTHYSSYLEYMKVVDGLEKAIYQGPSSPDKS
Summary of the method: (§3)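 Rat liver COMT, purified by a published method, was tested with inhibitor at 0.2 or 2.0 mM, SAM-14CH3 (0.05 μCi, 1.0 mM final) and 3,4-dihydroxybenzoate (2.0 mM final) in buffer. Incubation was at 37 °C. Activity was measured radiochemically by extracting the radiolabeled methylated product.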

[4] = molecular target: T2, Catechol O-methyltransferase (Rattus norvegicus); experiment: Inhibition of Sprague-Dawley rat liver COMT at 2 mM by radiochemical technique; summary of the method: as §3
[5] = molecular target: Histamine N-methyltransferase (Cavia porcellus) (UniProt Q9EST2); experiment: Inhibition of guinea pig HMT at 2 mM by radiochemical technique; summary of the method: as §2
[6] = molecular target: T3, Acetylserotonin O-methyltransferase (Bos taurus) (UniProt P10950); experiment: Inhibition of bovine pineal gland HIOMT at 2 mM by radiochemical technique
T3 sequence (whole entry): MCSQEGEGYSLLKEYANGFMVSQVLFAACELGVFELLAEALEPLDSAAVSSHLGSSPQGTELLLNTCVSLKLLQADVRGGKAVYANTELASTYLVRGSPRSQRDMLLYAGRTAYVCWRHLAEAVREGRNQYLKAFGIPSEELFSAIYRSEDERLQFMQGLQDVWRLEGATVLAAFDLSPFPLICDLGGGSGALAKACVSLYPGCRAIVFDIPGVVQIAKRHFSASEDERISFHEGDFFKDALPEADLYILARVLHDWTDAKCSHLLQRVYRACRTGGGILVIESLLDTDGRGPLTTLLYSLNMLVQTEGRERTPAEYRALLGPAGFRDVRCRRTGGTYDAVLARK
Summary of the method: (§4)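 Bovine pineal gland HIOMT, purified by a published method, was tested with inhibitor at 0.2 or 2.0 mM, SAM-14CH3 (0.05 μCi, 1.0 mM final) and N-acetylserotonin (1.0 mM final) in buffer. Incubation was at 37 °C. Product formation was read radiochemically after extraction of the labeled product.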

[7] = molecular target: T1, Phenylethanolamine N-methyltransferase (Bos taurus); experiment: Inhibition of bovine adrenal medulla PNMT at 2 mM by radiochemical technique; summary of the method: as §1
[8] = Retardation factor, Rf of the compound on silica gel GF containing EtOH-HOAc-H2O (20:2:2)/0.1 M phosphate buffer at 7.4 by chromatography; assay type: physicochemical; conditions: pH 7.4
Summary of the method: (§5)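 TLC plates carried a 250 μm silica gel GF layer. Spots were located visually under UV light, and with ninhydrin for amine-containing compounds.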

[9] = molecular target: T3, Acetylserotonin O-methyltransferase (Bos taurus); experiment: Inhibition of bovine pineal gland HIOMT at 0.2 mM by radiochemical technique; summary of the method: as §4
[10] = Retardation factor, Rf of the compound on silica gel GF containing 5% Na2HPO4 by chromatography; assay type: physicochemical; summary of the method: as §5
[11] = molecular target: T1, Phenylethanolamine N-methyltransferase (Bos taurus); experiment: Inhibition of bovine adrenal medulla PNMT at 0.4 mM by radiochemical technique
[12] = molecular target: T3, Acetylserotonin O-methyltransferase (Bos taurus); experiment: Inhibition of bovine pineal gland HIOMT at 1 mM by radiochemical technique
[13] = molecular target: T2, Catechol O-methyltransferase (Rattus norvegicus); experiment: Inhibition of Sprague-Dawley rat liver COMT at 1 mM by radiochemical technique
[14] = molecular target: Histamine N-methyltransferase (Cavia porcellus) (UniProt Q9EST2); experiment: Inhibition of guinea pig HMT at 1 mM by radiochemical technique
[15] = molecular target: Histamine N-methyltransferase (Cavia porcellus) (UniProt Q9EST2); experiment: Inhibition of guinea pig HMT at 0.4 mM by radiochemical technique
[16] = molecular target: T2, Catechol O-methyltransferase (Rattus norvegicus); experiment: Inhibition of Sprague-Dawley rat liver COMT at 0.4 mM by radiochemical technique
[17] = molecular target: T1, Phenylethanolamine N-methyltransferase (Bos taurus); experiment: Inhibition of bovine adrenal medulla PNMT at 1 mM by radiochemical technique
[18] = molecular target: T3, Acetylserotonin O-methyltransferase (Bos taurus); experiment: Inhibition of bovine pineal gland HIOMT at 0.4 mM by radiochemical technique

Chain of Histamine N-methyltransferase (Cavia porcellus) (Q9EST2 whole entry): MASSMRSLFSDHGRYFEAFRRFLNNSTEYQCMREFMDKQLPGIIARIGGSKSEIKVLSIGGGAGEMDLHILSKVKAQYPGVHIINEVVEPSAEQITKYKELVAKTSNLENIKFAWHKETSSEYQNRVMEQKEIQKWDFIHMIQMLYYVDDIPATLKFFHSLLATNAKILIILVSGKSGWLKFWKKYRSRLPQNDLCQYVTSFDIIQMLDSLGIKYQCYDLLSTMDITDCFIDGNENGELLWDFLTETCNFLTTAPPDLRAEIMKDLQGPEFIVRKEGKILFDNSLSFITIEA

Compound | inhibition [1] | inhibition [2] | inhibition [3] | inhibition [4] | inhibition [5] | inhibition [6] | inhibition [7] | Rf [8] | inhibition [9] | Rf [10] | inhibition [11] | inhibition [12] | inhibition [13] | inhibition [14] | inhibition [15] | inhibition [16] | inhibition [17] | inhibition [18]
Nc1ncnc2c1ncn2[C@@H](CO)O[C@@H](CO)C[S+]([O-])CC[C@@H](N)C(=O)O (some centres undefined) | 9% | 0% | 5% | 22% | 0% | 16% | 17% | 0.74 | 7% | 0.6 |  |  |  |  |  |  |  | 
Nc1ncnc2c1ncn2[C@@H](CO)O[C@@H](CO)CSCC[C@@H](N)C(=O)O | 8% | 0% | 0% | 26% | 19% | 26% | 16% | 0.72 | 9% | 0.65 |  |  |  |  |  |  |  | 
Nc1ncnc2c1ncn2[C@@H]1O[C@H](CSCCC(N)C(=O)O)[C@@H](O)[C@H]1O (single isomer, unassigned) | 14% | 73% | 5% | 22% | 99% | 6% | 32% |  | 1% |  |  |  |  |  |  |  |  | 
Nc1ncnc2c1nnn2[C@@H](CO)O[C@@H](CO)CSCC[C@@H](N)C(=O)O | 0% | 0% | 0% | 17% | 0% | 31% | 10% | 0.58 | 12% | 0.69 |  |  |  |  |  |  |  | 
Nc1nnnc2c1ncn2[C@@H]1O[C@H](CSCCC(N)C(=O)O)[C@@H](O)[C@H]1O (single isomer, unassigned) |  |  |  |  |  |  |  | 0.79 |  | 0.7 | 38% | 39% | 6% | 8% | 0% | 3% | 58% | 23%
Nc1ncnc2c1ncn2[C@@H]1O[C@H](C[S+]([O-])CC[C@@H](N)C(=O)O)[C@@H](O)[C@H]1O (some centres undefined) | 10% | 0% | 14% | 42% | 9% | 0% | 22% | 0.74 | 0% | 0.72 |  |  |  |  |  |  |  | 
Nc1ncnc2c1ncn2[C@@H]1O[C@H](CSCC(N)C(=O)O)[C@@H](O)[C@H]1O (single isomer, unassigned) | 11% | 14% | 0% | 5% | 43% | 33% | 27% | 0.79 | 12% | 0.74 |  |  |  |  |  |  |  | 
Nc1ncnc2c1ncn2[C@@H](CO)O[C@@H](CO)CSCC[C@H](N)C(=O)O | 0% | 0% | 2% | 25% | 0% | 6% | 0% | 0.72 | 0% | 0.65 |  |  |  |  |  |  |  | 
C[S+](CC[C@@H](N)C(=O)O)C[C@H](CO)O[C@H](CO)n1cnc2c(N)ncnc21 (some centres undefined) | 1% | 0% | 7% | 14% | 0% | 8% | 21% | 0.11 | 0% | 0.46 |  |  |  |  |  |  |  | 
Nc1ncnc2c1ncn2[C@@H](CO)O[C@@H](CO)CSC[C@@H](N)C(=O)O | 10% | 0% | 0% | 12% | 3% | 0% | 15% | 0.75 | 0% | 0.63 |  |  |  |  |  |  |  | 
Nc1ncnc2c1ncn2[C@@H]1O[C@H](CSCC[C@H](N)C(=O)O)[C@@H](O)[C@H]1O [S-ADENOSYLHOMOCYSTEINE] | 49% | 40% | 39% | 87% | 89% | 94% | 92% | 0.73 | 71% | 0.73 |  |  |  |  |  |  |  | 
C[S+](CC[C@H](N)C(=O)[O-])C[C@H]1O[C@@H](n2cnc3c(N)ncnc32)[C@H](O)[C@@H]1O (some centres undefined) [ADEMETIONINE] |  |  |  |  |  |  |  | 0.2 |  | 0.34 |  |  |  |  |  |  |  | 
Nc1nnnc2c1ncn2[C@@H](CO)O[C@@H](CO)CSCC[C@@H](N)C(=O)O | 0% | 0% | 4% | 5% | 0% | 25% | 15% | 0.66 | 18% | 0.69 |  |  |  |  |  |  |  | 
Nc1ncnc2c1nnn2[C@@H]1O[C@H](CSCCC(N)C(=O)O)[C@@H](O)[C@H]1O (single isomer, unassigned) |  |  |  |  |  | 89% |  | 0.72 | 49% | 0.71 |  |  |  |  |  |  |  | 
